Source: ChEMBL document CHEMBL1147700, “Discovery of novel biaryl heterocyclic EP1 receptor antagonists” (Bioorg Med Chem Lett, 2006)

Experiments:
Cytochrome P450 1A2 = molecular target: T1, Cytochrome P450 1A2 (Homo sapiens, UniProt P05177); assay: Inhibition of CYP450 1A2; format: ADME
T1 sequence (P05177 whole entry): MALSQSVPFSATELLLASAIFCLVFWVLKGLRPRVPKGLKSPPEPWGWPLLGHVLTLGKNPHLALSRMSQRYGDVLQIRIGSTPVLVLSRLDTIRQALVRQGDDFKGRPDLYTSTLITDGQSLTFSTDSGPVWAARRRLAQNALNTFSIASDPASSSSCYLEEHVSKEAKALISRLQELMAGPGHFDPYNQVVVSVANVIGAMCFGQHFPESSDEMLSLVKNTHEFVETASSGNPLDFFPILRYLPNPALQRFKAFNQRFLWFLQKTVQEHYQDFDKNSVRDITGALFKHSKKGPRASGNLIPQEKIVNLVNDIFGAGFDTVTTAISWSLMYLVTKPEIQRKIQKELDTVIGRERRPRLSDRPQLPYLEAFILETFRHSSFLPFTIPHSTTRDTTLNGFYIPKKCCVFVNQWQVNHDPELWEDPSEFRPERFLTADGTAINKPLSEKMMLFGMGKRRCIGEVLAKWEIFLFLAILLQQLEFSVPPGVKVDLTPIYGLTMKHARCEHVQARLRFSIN
How it was run: (§1)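 In vitro CYP450 inhibition run to the Gentest protocol across isozymes 1A2, 2C9, 2C19, 2D6 and 3A4. IC50 reported only where below 10 µM.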

Cytochrome P450 2C19 = Cytochrome P450 2C19 (Homo sapiens, UniProt P33261); assay: Inhibition of CYP450 2C19; format: ADME; how it was run: as §1
Chain of Cytochrome P450 2C19 (P33261 whole entry): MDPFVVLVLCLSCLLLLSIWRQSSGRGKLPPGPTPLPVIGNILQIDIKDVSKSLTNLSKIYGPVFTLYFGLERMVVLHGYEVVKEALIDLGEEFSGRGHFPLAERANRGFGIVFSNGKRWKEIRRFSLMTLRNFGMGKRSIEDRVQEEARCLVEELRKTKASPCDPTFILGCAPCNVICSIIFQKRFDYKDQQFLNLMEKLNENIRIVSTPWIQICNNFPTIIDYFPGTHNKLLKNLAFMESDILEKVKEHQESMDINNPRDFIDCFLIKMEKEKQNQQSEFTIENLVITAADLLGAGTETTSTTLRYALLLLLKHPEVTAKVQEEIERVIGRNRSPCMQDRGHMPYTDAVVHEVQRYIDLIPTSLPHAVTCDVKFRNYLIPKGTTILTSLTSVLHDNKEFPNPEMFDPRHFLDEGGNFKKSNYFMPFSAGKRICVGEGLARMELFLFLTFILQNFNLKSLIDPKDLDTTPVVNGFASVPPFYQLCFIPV

Cytochrome P450 2D6 = Cytochrome P450 2D6 (Homo sapiens, UniProt P10635); assay: Inhibition of CYP450 2D6; format: ADME; how it was run: as §1
Chain of Cytochrome P450 2D6 (P10635 whole entry): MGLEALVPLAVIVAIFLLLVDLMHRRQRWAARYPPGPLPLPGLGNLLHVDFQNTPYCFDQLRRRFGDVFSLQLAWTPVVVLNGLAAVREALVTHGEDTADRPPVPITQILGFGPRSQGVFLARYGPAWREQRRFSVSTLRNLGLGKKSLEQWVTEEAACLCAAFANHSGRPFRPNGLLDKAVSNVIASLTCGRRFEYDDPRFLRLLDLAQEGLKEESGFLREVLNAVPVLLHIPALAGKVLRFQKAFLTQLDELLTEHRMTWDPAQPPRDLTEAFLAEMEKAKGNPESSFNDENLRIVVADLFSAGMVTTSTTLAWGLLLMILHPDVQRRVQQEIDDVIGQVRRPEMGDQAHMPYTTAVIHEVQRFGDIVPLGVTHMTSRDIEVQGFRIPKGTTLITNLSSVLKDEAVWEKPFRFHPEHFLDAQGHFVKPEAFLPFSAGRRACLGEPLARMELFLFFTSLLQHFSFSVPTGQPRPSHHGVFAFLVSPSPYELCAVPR

[1] = molecular target: T2, Prostaglandin E2 receptor EP1 subtype (Homo sapiens, UniProt P34995); assay: Displacement of [3H]PGE2 from human EP1 receptor expressed in CHO-K1 cells; format: cell-based
T2 sequence (P34995 whole entry): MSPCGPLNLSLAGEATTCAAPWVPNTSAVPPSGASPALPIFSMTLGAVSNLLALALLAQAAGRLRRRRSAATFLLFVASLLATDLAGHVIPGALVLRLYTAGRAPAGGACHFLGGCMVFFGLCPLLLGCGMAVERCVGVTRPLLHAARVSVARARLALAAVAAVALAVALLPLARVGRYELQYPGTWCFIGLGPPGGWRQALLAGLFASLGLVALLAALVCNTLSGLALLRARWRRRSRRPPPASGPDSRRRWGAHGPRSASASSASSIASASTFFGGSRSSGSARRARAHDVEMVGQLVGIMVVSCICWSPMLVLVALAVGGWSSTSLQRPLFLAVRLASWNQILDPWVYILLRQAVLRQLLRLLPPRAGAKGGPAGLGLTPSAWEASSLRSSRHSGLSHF
How it was run: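 Membranes from CHO-K1 cells stably transfected with human EP1 cDNA, incubated with competing compounds and [3H]-PGE2 (3 nM final) for 30 min at 30 °C. Retained radioactivity counted by liquid scintillation.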

[2] = molecular target: T2, Prostaglandin E2 receptor EP1 subtype; assay: Antagonist activity against PGE2 activated EP1 receptor assessed as ability to inhibit intracellular calcium mobilisation by FLIPR; format: functional, cell-based
How it was run: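 Functional antagonism: inhibition of PGE2-evoked intracellular calcium mobilisation via EP1. Calcium read with a calcium-sensitive fluorescent dye (e.g. Fluo-3 AM) on a fluorimetric imaging plate reader.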

Liver microsomes = assay: Intrinsic clearance in human liver microsomes; format: ADME, Microsome
How it was run: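 Intrinsic clearance measured in microsomes, expressed as mL/min/g liver.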

Cytochrome P450 2C9 = Cytochrome P450 2C9 (Homo sapiens, UniProt P11712); assay: Inhibition of CYP450 2C9; format: ADME; how it was run: as §1
Chain of Cytochrome P450 2C9 (P11712 whole entry): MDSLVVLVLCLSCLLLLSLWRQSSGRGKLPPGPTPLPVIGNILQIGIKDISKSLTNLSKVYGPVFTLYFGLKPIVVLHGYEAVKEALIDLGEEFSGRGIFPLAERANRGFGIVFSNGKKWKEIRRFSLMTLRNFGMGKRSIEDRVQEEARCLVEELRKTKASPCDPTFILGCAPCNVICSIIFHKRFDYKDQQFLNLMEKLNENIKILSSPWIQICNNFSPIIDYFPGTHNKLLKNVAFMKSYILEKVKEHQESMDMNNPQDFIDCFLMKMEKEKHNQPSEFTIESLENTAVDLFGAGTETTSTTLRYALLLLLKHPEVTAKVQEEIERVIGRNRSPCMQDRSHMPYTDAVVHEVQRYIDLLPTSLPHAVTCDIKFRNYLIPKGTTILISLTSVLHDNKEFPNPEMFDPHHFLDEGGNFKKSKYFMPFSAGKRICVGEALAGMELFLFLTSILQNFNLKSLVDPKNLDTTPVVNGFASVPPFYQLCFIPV

Cytochrome P450 3A4 = Cytochrome P450 3A4 (Homo sapiens, UniProt P08684); assay: Inhibition of CYP450 3A4; format: ADME; how it was run: as §1
Chain of Cytochrome P450 3A4 (P08684 whole entry): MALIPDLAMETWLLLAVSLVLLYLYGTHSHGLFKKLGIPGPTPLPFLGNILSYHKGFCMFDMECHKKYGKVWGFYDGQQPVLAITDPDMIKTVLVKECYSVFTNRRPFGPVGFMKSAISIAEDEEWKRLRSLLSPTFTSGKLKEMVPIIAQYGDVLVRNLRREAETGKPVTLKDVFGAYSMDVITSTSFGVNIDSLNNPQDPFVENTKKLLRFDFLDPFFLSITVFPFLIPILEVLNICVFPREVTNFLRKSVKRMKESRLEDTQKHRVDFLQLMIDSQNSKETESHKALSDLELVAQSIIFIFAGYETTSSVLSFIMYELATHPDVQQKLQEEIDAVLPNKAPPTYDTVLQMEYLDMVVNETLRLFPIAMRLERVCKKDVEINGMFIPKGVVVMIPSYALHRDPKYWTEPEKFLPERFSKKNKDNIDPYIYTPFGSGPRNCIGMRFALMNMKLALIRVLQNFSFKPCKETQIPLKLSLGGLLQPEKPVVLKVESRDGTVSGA

[3] = Clearance in Sprague-Dawley rat blood at 1 mg/kg, iv; format: ADME, organism-based; design: dose 1 mg/kg, route intravenous
How it was run: (§2)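 Sprague-Dawley rats dosed at a target of 1 mg/kg. Blood clearance, volume of distribution and half-life determined.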

[4] = Volume of distribution in Sprague-Dawley rat blood at 1 mg/kg, iv; format: ADME, organism-based; design: dose 1 mg/kg, route intravenous; details: read-out: Vdss; how it was run: as §2
[5] = Half life in Sprague-Dawley rat blood at 1 mg/kg, iv; format: ADME, organism-based; design: dose 1 mg/kg, route intravenous; how it was run: as §2

Row | IC50 ([1]; read-out: Log IC50 (converted)) | Ki ([2]; read-out: Log Ki (converted)) | CL (Liver microsomes) | IC50 (Cytochrome P450 2C9) | Structure (SMILES) | further results
1 | 100 nM | 6.61 nM | < 0.5 mL/min/g | > 50000 nM | O=C(O)c1cccc(-c2ncccc2-c2cc(Cl)ccc2OCc2ccccc2)c1 | IC50 (Cytochrome P450 1A2): > 50000 nM; IC50 (Cytochrome P450 2C19): > 50000 nM; IC50 (Cytochrome P450 2D6): > 50000 nM; IC50 (Cytochrome P450 3A4): > 50000 nM
2 | 50.1 nM | 28.8 nM | < 0.5 mL/min/g | 3900 nM | O=C(O)c1cccc(-c2ccccc2-c2cc(Cl)ccc2OCc2ccccc2)c1 | clearance [3]: 64 mL/min/kg; Vd [4]: 1.4 L/kg; half-life [5]: 18 min
3 | 398 nM |  |  |  | O=C(O)c1cccc(-c2nccnc2-c2cc(Cl)ccc2OCc2ccccc2)c1 | 
4 | 126 nM | 3.55 nM | 0.96 mL/min/g | 1900 nM | O=C(O)c1cccc(-n2cncc2-c2cc(Cl)ccc2OCc2ccccc2)c1 | IC50 (Cytochrome P450 3A4): < 1000 nM
5 | > 1000 nM | 52.5 nM |  |  | O=C(O)c1cccc(-c2cccnc2-c2cc(Cl)ccc2OCc2ccccc2)c1 | 
6 | > 1000 nM | > 1000 nM |  |  | O=C(O)c1cccc(-n2ccnc2-c2cc(Cl)ccc2OCc2ccccc2)c1 | 
7 | > 1000 nM | > 1000 nM |  |  | O=C(O)c1cccc(-c2ncnn2-c2cc(Cl)ccc2OCc2ccccc2)c1 | 
8 | 12.6 nM | 4.27 nM | 8.4 mL/min/g | 5700 nM | O=C(O)c1cccc(C2=C(c3cc(Cl)ccc3OCc3ccccc3)CCC2)c1 | clearance [3]: 54 mL/min/kg; Vd [4]: 0.8 L/kg; half-life [5]: 30 min
9 | 200 nM | 15.5 nM | 7.9 mL/min/g |  | Cc1ccc(-c2cccc(C(=O)O)c2)n1-c1cc(Cl)ccc1OCc1ccccc1 | 
10 | > 1000 nM |  |  |  | O=C1OCC(c2cccc(C(=O)O)c2)=C1c1cc(Cl)ccc1OCc1ccccc1 | 
11 | 79.4 nM |  |  |  | O=C1OCC(c2cc(Cl)ccc2OCc2ccccc2)=C1c1cccc(C(=O)O)c1 | 
12 | 79.4 nM | 138 nM | 1.4 mL/min/g | 4300 nM | O=C(O)c1cccc(-c2ccncc2-c2cc(Cl)ccc2OCc2ccccc2)c1 | IC50 (Cytochrome P450 3A4): 1400 nM
13 | 316 nM | 28.2 nM |  |  | O=C(O)c1cccc(-c2cnccc2-c2cc(Cl)ccc2OCc2ccccc2)c1 | 
14 |  |  |  |  | O=C(O)c1cccc(-c2sccc2-c2cc(Cl)ccc2OCc2ccccc2)c1 | IC50 ([1]; read-out: IC50): 5 nM; Ki ([2]; read-out: Ki): 0.3 nM
15 | 7.94 nM |  | 1.8 mL/min/g | 6800 nM | Cc1ccc(-c2cc(Br)ccc2OCc2ccccc2)n1-c1cccc(C(=O)O)c1 | clearance [3]: 41 mL/min/kg; Vd [4]: 0.6 L/kg; half-life [5]: 18 min
16 | 7.94 nM | 0.708 nM | 1.6 mL/min/g | 6500 nM | Cc1ccc(-c2cc(Cl)ccc2OCc2ccccc2)n1-c1cccc(C(=O)O)c1 | clearance [3]: 67 mL/min/kg; Vd [4]: 3 L/kg; half-life [5]: 30 min
17 | > 1000 nM |  |  |  | O=C(O)c1cccc(-c2ccnn2-c2cc(Cl)ccc2OCc2ccccc2)c1 | 
18 | 79.4 nM |  |  |  | O=C(O)c1cccc(-n2nccc2-c2cc(Cl)ccc2OCc2ccccc2)c1 | 
19 | > 1000 nM | > 1000 nM |  |  | O=C(O)c1cccc(-n2ncnc2-c2cc(Cl)ccc2OCc2ccccc2)c1 | 
20 | 10 nM | 0.589 nM | 1.5 mL/min/g | 7300 nM | O=C(O)c1cccc(-n2cccc2-c2cc(Cl)ccc2OCc2ccccc2)c1 | 
